Laboratory results from ChEMBL document CHEMBL1127851, “Synthesis and biological properties of 5-o-carboranyl-1-(2-deoxy-2-fluoro-beta-D-arabinofuranosyl)uracil” (J Med Chem, 1994).

Columns and labels:
[1] = Compound was tested for inhibitory activity against erythroid (BFU-E) progenitor cells; type: functional, Homo sapiens
Procedure, shortened: (§1)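 Human bone marrow aspirated from healthy donors and heparinized. Mononuclear cells isolated on Ficoll-Hypaque, washed twice in HBSS; viability >98% by trypan blue. Bilayer soft agar or methyl cellulose culture at 0.1–100 μM. After 14 days at 37 °C in 5% CO2, colonies of ≥50 cells counted; % of control. Three donors, each in triplicate.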

PBMC [2] = experiment: Cytotoxic concentration against PBM cells was determined on day 6; type: functional, cell-based; conditions: Homo sapiens, 144 h
Procedure, shortened: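 Cytotoxicity in human PBM, CEM and Vero cells, compounds diluted from 40 mM DMSO stocks. IC50 from the concentration-response curve by Chou–Talalay median-effect method. Replicate assays, variability under 15%.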

PBMC [3] = experiment: Antiviral activity against HIV-1 strain LAI in PBM cells on day 6; type: functional, cell-based; conditions: Homo sapiens, 144 h
Procedure, shortened: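 HIV-1 (strain […] per footnote) in human PBM cells, acutely infected. Compounds from 40 mM DMSO stocks, diluted to test concentrations. EC50 from concentration-response curve by Chou–Talalay median-effect method. Replicate assays, variability under 15%.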

Vero = experiment: Antiviral activity against HSV-1 strain F in Vero cells on day 2; type: functional, cell-based; conditions: Chlorocebus sabaeus, 48 h
Procedure, shortened: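 Plaque reduction assay in Vero cells infected with HSV-1 strain F. […], diluted from 40 mM DMSO stocks. EC50 by Chou–Talalay median-effect analysis of the concentration-response curve. Replicate assays.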

CFU-GM = experiment: Compound was tested for inhibitory activity against human myeloid cells (CFU-GM); type: functional, cell-based; procedure, shortened: as §1
Mus musculus [4] = experiment: Percentage of weight gained or lost in 4th week in normal swiss mice at a dose of 30 mg/kg/day; type: functional
Procedure, shortened: (§2)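 Female Swiss mice, 6 weeks old, 5 per group. Given 30 mg/kg/day ip in sterile DMSO (0.1 mL) once daily for 6 days. DMSO and water controls. Weighed twice weekly for 28 days. Survival recorded at week 4.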

Mus musculus [5] = experiment: Percentage of weight gained or lost in 2nd week in normal swiss mice at a dose of 30 mg/kg/day; type: functional; procedure, shortened: as §2
Mus musculus [6] = experiment: Percentage of weight gained or lost in 3rd week in normal swiss mice at a dose of 30 mg/kg/day; type: functional; procedure, shortened: as §2
Mus musculus [7] = experiment: Percentage of weight gained or lost in 1 week in normal swiss mice at a dose of 30 mg/kg/day; type: functional; procedure, shortened: as §2
Mus musculus [8] = species on record: Mus musculus; experiment: Number of animals survived when the compound was tested at a dose of 30 mgkg/day in 5 Swiss mice; type: functional; procedure, shortened: as §2

Molecule `Cc1cn([C@H]2C[C@H](N=[N+]=[N-])[C@@H](CO)O2)c(=O)[nH]c1=O` [ZIDOVUDINE] has an IC50 [1] of 0.6 µM, an IC50 (PBMC [2]) of over 100 µM and an EC50 (PBMC [3]) of 0.004 µM. The EC50 (Vero) was over 50 µM and the IC50 (CFU-GM) was 1.5 µM.
For `C[S+](C)[O-]` [DIMETHYL SULFOXIDE], the “Weight gain or loss” value (Mus musculus [4]) was 10%, the “Weight gain or loss” value (Mus musculus [5]) was 3% and the “Weight gain or loss” value (Mus musculus [6]) was 6.3%. For the same molecule, the “Weight gain or loss” value (Mus musculus [7]) was -0.9% and the “No. of animals survived” value (Mus musculus [8]) was 5.
